Experimental data as given in ChEMBL document CHEMBL1158182, “Antifungal activity of chalcones: a mechanistic study using various yeast strains” (Eur J Med Chem, 2008).
In brackets after ≈: the same amount, converted by molar mass. Activity calls are given as the source filed them. The calls are words filed in the database; no cut-off is given here.

Assays:
Ogataea angusta [1] = test: Antifungal activity against Hansenula polymorpha AS1 with gsh1 genotype with cellular density of 10^9 cells/ml at 40 uM by agar dilution method; type: functional, organism-based
Ogataea angusta [2] = test: Antifungal activity against Hansenula polymorpha AU05 with ade3 ura3 genotype by agar dilution method; type: functional
Summary of the method: (§1)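 H. polymorpha strains were tested by agar dilution on rich YPD agar at 37 °C. Compound stocks in 96% EtOH were mixed into the medium to give […]. Cells were suspended in water, serially diluted to 10^9, 10^7, 10^5 and 10^3 cells/ml, and applied to the agar with a metal replicator. MIC was read from growth.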

Ogataea angusta [3] = test: Antifungal activity against Hansenula polymorpha 2b with arg1 ade1 leu2 genotype by agar dilution method; type: functional; summary of the method: as §1
Saccharomyces cerevisiae [4] = test: Antifungal activity against haploid Saccharomyces cerevisiae FY4 by agar dilution method; type: functional
Summary of the method: (§2)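 S. cerevisiae and K. lactis strains were tested by agar dilution on rich YPD agar at 30 °C. Compound stocks in 96% EtOH were added to the medium to give […]. Cells were suspended in water, serially diluted to 10^9–10^3 cells/ml, and plated with a metal replicator. MIC was read from growth.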

Ogataea angusta [5] = test: Antifungal activity against Hansenula polymorpha WT1 with ade1 ura3 genotype by agar dilution method; type: functional; summary of the method: as §1
Ogataea angusta [6] = test: Antifungal activity against Hansenula polymorpha WT1 with cellular density of 10^3 cells/ml at >40 uM by agar dilution method; type: functional, organism-based
Ogataea angusta [7] = test: Antifungal activity against Hansenula polymorpha MC1 with met2 cys1 genotype by agar dilution method; type: functional; summary of the method: as §1
Ogataea angusta [8] = test: Antifungal activity against Hansenula polymorpha CD1 with ade1 leu2 cds1 genotype by agar dilution method; type: functional; summary of the method: as §1
Ogataea angusta [9] = test: Antifungal activity against Hansenula polymorpha AS1 with gsh1 genotype at 20 to 30 uM after 1 day by agar dilution method; type: functional, organism-based
Ogataea angusta [10] = test: Antifungal activity against Hansenula polymorpha CTA1 with leu2 cat1 genotype by agar dilution method; type: functional
Summary of the method: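 MICs by agar dilution on rich YPD medium. Compounds were added from 96% EtOH stocks to give final agar concentrations of 20 to 50 (units as printed in the source). Cells were suspended in water, serially diluted to 10^9, 10^7, 10^5 and 10^3 cells/ml, and spotted onto agar with a metal replicator. Incubation was at 37 °C for H. polymorpha and 30 °C for S. cerevisiae.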

Ogataea angusta [11] = test: Antifungal activity against Hansenula polymorpha WT2 with ade1 met6 genotype by agar dilution method; type: functional; summary of the method: as §1
Ogataea angusta [12] = test: Antifungal activity against Hansenula polymorpha M2 with met2 genotype by agar dilution method; type: functional; summary of the method: as §1
Saccharomyces cerevisiae [13] = test: Antifungal activity against haploid Saccharomyces cerevisiae 1S by agar dilution method; type: functional; summary of the method: as §2
Ogataea angusta [14] = test: Antifungal activity against Hansenula polymorpha 2a with cys1 genotype with cellular density of 10^3 cells/ml at >40 uM by agar dilution method; type: functional, organism-based
Saccharomyces cerevisiae [15] = test: Antifungal activity against haploid Saccharomyces cerevisiae Sigma 1278b by agar dilution method; type: functional; summary of the method: as §2
Ogataea angusta [16] = test: Antifungal activity against Hansenula polymorpha AS1 with gsh1 genotype with cellular density of 10^3 cells/ml at >40 uM by agar dilution method; type: functional, organism-based
Saccharomyces cerevisiae [17] = test: Antifungal activity against haploid Saccharomyces cerevisiae YSH1170 by agar dilution method; type: functional; summary of the method: as §2
Ogataea angusta [18] = test: Antifungal activity against Hansenula polymorpha 2a with cys1 genotype with cellular density of 10^9 cells/ml at 40 uM by agar dilution method; type: functional, organism-based
Ogataea angusta [19] = test: Antifungal activity against Hansenula polymorpha AS2 with gsh2 genotype with cellular density of 10^9 cells/ml at 40 uM by agar dilution method; type: functional, organism-based
Ogataea angusta [20] = test: Antifungal activity against Hansenula polymorpha WT1 with cellular density of 10^9 cells/ml at 40 uM by agar dilution method; type: functional, organism-based
Saccharomyces cerevisiae [21] = test: Antifungal activity against haploid Saccharomyces cerevisiae 1169 by agar dilution method; type: functional; summary of the method: as §2
Kluyveromyces lactis [22] = test: Antifungal activity against Kluyveromyces lactis 2-19B with MATalpha ura lys arg genotype by agar dilution method; type: functional; summary of the method: as §2
Ogataea angusta [23] = test: Antifungal activity against Hansenula polymorpha R3 with rgh3 genotype by agar dilution method; type: functional; summary of the method: as §1
Ogataea angusta [24] = test: Antifungal activity against Hansenula polymorpha D22 with arg1/arg1 ade1/ADE1 leu2/leu2 URA3/ura3 CYS1/cys1 genotype by agar dilution method; type: functional; summary of the method: as §1
Saccharomyces cerevisiae [25] = test: Antifungal activity against diploid Saccharomyces cerevisiae 29a by agar dilution method; type: functional; summary of the method: as §2
Ogataea angusta [26] = test: Antifungal activity against Hansenula polymorpha CRD2 with leu2 CDR2 genotype by agar dilution method; type: functional; summary of the method: as §1
Ogataea angusta [27] = test: Antifungal activity against Hansenula polymorpha 2a with cys1 genotype at 20 to 30 uM after 1 day by agar dilution method; type: functional, organism-based
Ogataea angusta [28] = test: Antifungal activity against Hansenula polymorpha AS2 with gsh2 genotype at 20 to 30 uM after 1 day by agar dilution method; type: functional, organism-based
Saccharomyces cerevisiae [29] = test: Antifungal activity against haploid Saccharomyces cerevisiae 10560-6B by agar dilution method; type: functional; summary of the method: as §2
Ogataea angusta [30] = test: Antifungal activity against Hansenula polymorpha WT1 at 20 to 30 uM after 1 day by agar dilution method; type: functional, organism-based
Saccharomyces cerevisiae [31] = test: Antifungal activity against haploid Saccharomyces cerevisiae YSH1171 by agar dilution method; type: functional; summary of the method: as §2
[32] = Stability of compound in liquid YPD media after 48 hrs by UV spectrophotometry; type: physicochemical
Summary of the method: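 Compound from a 96% EtOH stock was added to liquid YPD to […]. The medium was inoculated with 10^5 cells/ml of H. polymorpha WT1 and incubated at 37 °C. Samples were taken at 24 and 48 h and centrifuged, and compound in the supernatant was measured by absorbance at 308 nm. Controls had no cells. Assays were run in triplicate.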

Saccharomyces cerevisiae [33] = test: Antifungal activity against diploid Saccharomyces cerevisiae 1a by agar dilution method; type: functional; summary of the method: as §2
Kluyveromyces lactis [34] = test: Antifungal activity against Kluyveromyces lactis 1-6A with MATalpha uraA lys arg genotype by agar dilution method; type: functional; summary of the method: as §2
Ogataea angusta [35] = test: Antifungal activity against Hansenula polymorpha 2a with arg1 leu2 ura3 cys1 genotype by agar dilution method; type: functional; summary of the method: as §1
Ogataea angusta [36] = test: Antifungal activity against Hansenula polymorpha AS2 with gsh2 genotype with cellular density of 10^3 cells/ml at >40 uM by agar dilution method; type: functional, organism-based
Ogataea angusta [37] = test: Antifungal activity against Hansenula polymorpha M4 with met4 genotype by agar dilution method; type: functional; summary of the method: as §1
Ogataea angusta [38] = test: Antifungal activity against Hansenula polymorpha CD3 with ade1 leu2 cds3 genotype by agar dilution method; type: functional; summary of the method: as §1
Kluyveromyces lactis [39] = test: Antifungal activity against Kluyveromyces lactis 2-18B with MATalpha metA1 ura3 leu2 genotype by agar dilution method; type: functional; summary of the method: as §2
Ogataea angusta [40] = test: Antifungal activity against Hansenula polymorpha CD2 with ade1 leu2 cds2 genotype by agar dilution method; type: functional; summary of the method: as §1
Saccharomyces cerevisiae [41] = test: Antifungal activity against haploid Saccharomyces cerevisiae 2180 by agar dilution method; type: functional; summary of the method: as §2
Ogataea angusta [42] = test: Antifungal activity against Hansenula polymorpha AS1 with arg1 gsh2delta genotype by agar dilution method; type: functional; summary of the method: as §1

With `O=C(/C=C/c1ccccc1)c1ccccc1` [CHALCONE] the Activity (Ogataea angusta [1]) was “inactive”, the MIC (Ogataea angusta [2]) was < 20 µg/mL and the MIC (Ogataea angusta [3]) was 30 µg/mL (≈ 144 µM). The MIC (Saccharomyces cerevisiae [4]) was > 40 µg/mL, the MIC (Ogataea angusta [5]) was 30 µg/mL (≈ 144 µM) and the Activity (Ogataea angusta [6]) was “Active”. The MIC (Ogataea angusta [7]) was 20 µg/mL (≈ 96 µM), the MIC (Ogataea angusta [8]) was 30 µg/mL (≈ 144 µM) and the Activity (Ogataea angusta [9]) was “Active”. It also gave an MIC (Ogataea angusta [10]) of 30 µg/mL (≈ 144 µM), an MIC (Ogataea angusta [11]) of 30 µg/mL (≈ 144 µM) and an MIC (Ogataea angusta [12]) of 30 µg/mL (≈ 144 µM). For the same molecule, the MIC (Saccharomyces cerevisiae [13]) was > 40 µg/mL, the Activity (Ogataea angusta [14]) was “Active” and the MIC (Saccharomyces cerevisiae [15]) was > 40 µg/mL. For the same molecule, the Activity (Ogataea angusta [16]) was “Active”, the MIC (Saccharomyces cerevisiae [17]) was > 40 µg/mL and the Activity (Ogataea angusta [18]) was “inactive”. For the same molecule, the Activity (Ogataea angusta [19]) was “inactive”, the Activity (Ogataea angusta [20]) was “inactive” and the MIC (Saccharomyces cerevisiae [21]) was > 40 µg/mL. The MIC (Kluyveromyces lactis [22]) was 25 µg/mL (≈ 120 µM), the MIC (Ogataea angusta [23]) was > 40 µg/mL and the MIC (Ogataea angusta [24]) was 30 µg/mL (≈ 144 µM). For the same molecule, the MIC (Saccharomyces cerevisiae [25]) was > 40 µg/mL, the MIC (Ogataea angusta [26]) was > 40 µg/mL and the Activity (Ogataea angusta [27]) was “Active”. The Activity (Ogataea angusta [28]) was “Active”, the MIC (Saccharomyces cerevisiae [29]) was > 40 µg/mL and the Activity (Ogataea angusta [30]) was “Active”. For the same molecule, the MIC (Saccharomyces cerevisiae [31]) was > 40 µg/mL, the Activity [32] was 7.1 µg/mL and the MIC (Saccharomyces cerevisiae [33]) was > 40 µg/mL. For the same molecule, the MIC (Kluyveromyces lactis [34]) was < 20 µg/mL, the MIC (Ogataea angusta [35]) was 25 µg/mL (≈ 120 µM) and the Activity (Ogataea angusta [36]) was “Active”. The MIC (Ogataea angusta [37]) was < 20 µg/mL, the MIC (Ogataea angusta [38]) was 30 µg/mL (≈ 144 µM) and the MIC (Kluyveromyces lactis [39]) was < 20 µg/mL. The MIC (Ogataea angusta [40]) was 30 µg/mL (≈ 144 µM), the MIC (Saccharomyces cerevisiae [41]) was > 40 µg/mL and the MIC (Ogataea angusta [42]) was 20 µg/mL (≈ 96 µM).
